Measured values from ChEMBL document CHEMBL1127302 (J Med Chem, 1994).

Assays:
[1] = target: Neuronal acetylcholine receptor (Rattus norvegicus) (UniProt P04757+P09483+P12389+P12390+P12392+P43144+Q9JLB5+P12391+P43143+P20420+Q05941); test: In vitro neuronal nAChRs evoked [3H]dopamine release was determined in rat striatal slices at concentration of 10e-6 M; type: functional
[2] = target: Neuronal acetylcholine receptor; test: In vitro binding affinity to neuronal nAChRs was determined by measuring the displacement of [3H]cytisine in rat brain; type: tissue-based
In short: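 Whole rat brain membrane preparation; displacement of [3H]cytisine from neuronal nAChRs. Binding normalised to equilibrium dissociation constants (Ki). Values are means ± SEM.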

SMILES	Dopamine release [1]	Ki [2]
CCc1cc([C@@H]2CCCN2C)on1	46%	
CN1CCC[C@@H]1c1cccnc1	114%	
Cc1cc([C@@H]2CCCN2)sn1	56%	228 nM
CN1CCC[C@@H]1c1cc(Cc2ccccc2)no1	30%	7.4 nM
CCc1cc([C@H]2CCCN2)on1	30%	552 nM
Cc1cc([C@H]2CCCN2)sn1	61%	51 nM
COCc1cc([C@H]2CCCN2C)on1	51%	21.9 nM
CCN1CCC[C@@H]1c1cc(C)no1	64%	34.3 nM
CN1CCC[C@@H]1c1cc(-c2ccccc2)no1		788 nM
c1ccc(-c2cc([C@H]3CCCN3)on2)cc1		> 10000 nM
CCCCc1cc([C@H]2CCCN2)on1		5000 nM
Cc1cc([C@@H]2CCCN2)on1	111%	7.4 nM
c1cncc([C@@H]2CCCN2)c1	155%	
CN1CCC[C@@H]1c1cc(C(F)(F)F)no1	92%	6.1 nM
CCc1cc([C@H]2CCCN2C)on1	78%	7.6 nM
CCCc1cc([C@H]2CCCN2)on1		> 10000 nM
CCCc1cc([C@H]2CCCN2C)on1	45%	14 nM
CCCCc1cc([C@H]2CCCN2C)on1	38%	24.2 nM
Cc1cc([C@H]2CCCN2C)no1		1330 nM
CN1CCC[C@@H]1c1cc(CO)no1	41%	126 nM
c1cncc([C@H]2CCCN2)c1	93%	
CCOC(=O)c1cc([C@H]2CCCN2C)on1		890 nM
Cc1cc([C@H]2CCCN2)on1	43%	333 nM
CCc1cc([C@@H]2CCCN2)on1	79%	11.7 nM
CN1CCC[C@H]1c1cccnc1	126%	
Cc1cc([C@H]2CCCN2C)sn1	41%	
Cc1cc([C@@H]2CCCN2C)on1	85%	
Cc1cc([C@@H]2CCCN2C)sn1	22%	
Cc1cc([C@H]2CCCN2C)on1	95%	
